Results on 32 compounds are retold here after ChEMBL document CHEMBL1140445, “Design, synthesis, and preliminary pharmacological evaluation of a set of small molecules that directly activate gi proteins” (J Med Chem, 2005).

What all share (format): functional
Assay [1] has as its target T1, Guanine nucleotide-binding protein G(o) subunit alpha (Homo sapiens, UniProt P09471). Put plainly: Concentration required to stimulate binding of [35S]GTP-gamma-S, with G alpha o1. In short, it runs like this: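 Gαo: His-tagged recombinant subunit from E. coli BL21/DE3, IMAC-purified. 3 pmol, native or vesicle-reconstituted, incubated 30 min at 20 °C with 0.1 μM [35S]GTPγS in Hepes-NaOH/EDTA/DTT/100 μM MgSO4 mix. The reaction was stopped with ice-cold Tris/MgCl2/NaCl buffer, filtered on cellulose nitrate and washed. EC50 was derived from eight concentrations spanning 1×10^-7 to 1×10^-4 M.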
(In general: GTPγS is a poorly hydrolysed GTP analogue; its binding reports G protein activation.)
Target sequence in this assay (P09471 whole entry): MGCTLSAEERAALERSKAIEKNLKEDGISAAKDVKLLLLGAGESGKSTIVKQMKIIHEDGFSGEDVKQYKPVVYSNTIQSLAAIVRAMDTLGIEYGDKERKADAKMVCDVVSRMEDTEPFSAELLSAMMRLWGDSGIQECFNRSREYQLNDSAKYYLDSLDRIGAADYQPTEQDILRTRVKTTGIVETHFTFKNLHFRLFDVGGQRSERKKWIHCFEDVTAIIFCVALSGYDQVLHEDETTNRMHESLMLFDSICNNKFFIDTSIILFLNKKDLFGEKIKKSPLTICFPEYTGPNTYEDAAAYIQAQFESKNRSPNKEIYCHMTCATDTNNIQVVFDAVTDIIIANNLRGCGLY

For assay [2], the target named is T1, Guanine nucleotide-binding protein G(o) subunit alpha. Kind of assay: Percent stimulation of [35S]GTP-gamma-S, binding to G alpha o1 at 5E-5 M of basal for 30 minutes. In short, it runs like this:
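With Gαo (3 pmol recombinant His-tagged subunit, native or vesicle-reconstituted), binding of 0.1 μM [35S]GTPγS was measured during 30 min at 20 °C with compound at 5×10^-5 M, in Hepes-NaOH buffer with EDTA, DTT and 100 μM MgSO4. Samples were filtered on cellulose nitrate, and the value is percent of basal binding.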
Target sequence in this assay (P09471 2-354 limits assumed): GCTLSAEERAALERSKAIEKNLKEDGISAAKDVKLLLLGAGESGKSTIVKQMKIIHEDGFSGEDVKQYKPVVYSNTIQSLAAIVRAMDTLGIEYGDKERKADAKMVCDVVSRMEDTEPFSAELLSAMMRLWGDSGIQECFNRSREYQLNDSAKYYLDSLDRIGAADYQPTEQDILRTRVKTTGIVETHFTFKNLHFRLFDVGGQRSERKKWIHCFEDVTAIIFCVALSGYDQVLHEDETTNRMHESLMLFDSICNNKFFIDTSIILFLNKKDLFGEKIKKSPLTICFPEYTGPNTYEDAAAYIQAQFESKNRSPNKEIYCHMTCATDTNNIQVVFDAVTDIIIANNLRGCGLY

Assay [3] concerns the target T2, Guanine nucleotide-binding protein G(i) subunit alpha-1 (Homo sapiens, UniProt P63096). Kind of assay: Percent stimulation of [35S]GTP-gamma-S, binding to G alpha i1 at 5E-5 M of basal for 30 minutes. The method in brief:
(§1)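 Recombinant His-tagged Gαi subunit (3 pmol, native or in lipid vesicles) was incubated with compound at 5×10^-5 M and 0.1 μM [35S]GTPγS, 30 min at 30 °C, in 50 mM Hepes-NaOH, 1 mM EDTA, 1 mM DTT, 100 μM MgSO4. Filter-bound GTPγS after ice-cold stop and cellulose-nitrate filtration is expressed as percent of basal.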

In assay [4] the target is T3, Guanine nucleotide-binding protein G(i) subunit alpha-3 (Homo sapiens, UniProt P08754). Kind of assay: Concentration required to stimulate binding of [35S]GTP-gamma-S, with G alpha i3. The method in brief:
(§2)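 His-tagged recombinant Gαi subunits were expressed in E. coli BL21/DE3 and purified by IMAC. 3 pmol of subunit, native or in lipid vesicles, was incubated 30 min at 30 °C with 0.1 μM [35S]GTPγS in 50 mM Hepes-NaOH, 1 mM EDTA, 1 mM DTT and 100 μM MgSO4. The reaction was stopped with ice-cold buffer and filtered on cellulose nitrate. EC50 came from 1×10^-7 to 1×10^-4 M (eight concentrations).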

Assay [5] concerns the target T2, Guanine nucleotide-binding protein G(i) subunit alpha-1. Kind of assay: Concentration required to stimulate binding of [35S]GTP-gamma-S, with G alpha i1. The method in brief: as §2
Assay [6] has as its target T3, Guanine nucleotide-binding protein G(i) subunit alpha-3. Kind of assay: Percent stimulation of [35S]GTP-gamma-S, binding to G alpha i3 at 5E-5 M of basal for 30 minutes. In short, it runs like this: as §1

T3 sequence (P08754 whole entry): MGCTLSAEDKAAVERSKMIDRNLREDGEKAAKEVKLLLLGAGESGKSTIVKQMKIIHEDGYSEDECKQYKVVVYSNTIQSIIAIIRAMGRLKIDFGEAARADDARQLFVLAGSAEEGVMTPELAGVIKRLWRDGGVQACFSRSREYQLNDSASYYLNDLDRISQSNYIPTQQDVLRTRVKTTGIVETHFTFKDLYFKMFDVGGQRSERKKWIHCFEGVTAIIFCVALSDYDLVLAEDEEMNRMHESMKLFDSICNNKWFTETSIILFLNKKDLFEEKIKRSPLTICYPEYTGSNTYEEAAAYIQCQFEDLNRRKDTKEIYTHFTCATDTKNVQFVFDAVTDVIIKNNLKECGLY
T2 sequence (P63096 whole entry): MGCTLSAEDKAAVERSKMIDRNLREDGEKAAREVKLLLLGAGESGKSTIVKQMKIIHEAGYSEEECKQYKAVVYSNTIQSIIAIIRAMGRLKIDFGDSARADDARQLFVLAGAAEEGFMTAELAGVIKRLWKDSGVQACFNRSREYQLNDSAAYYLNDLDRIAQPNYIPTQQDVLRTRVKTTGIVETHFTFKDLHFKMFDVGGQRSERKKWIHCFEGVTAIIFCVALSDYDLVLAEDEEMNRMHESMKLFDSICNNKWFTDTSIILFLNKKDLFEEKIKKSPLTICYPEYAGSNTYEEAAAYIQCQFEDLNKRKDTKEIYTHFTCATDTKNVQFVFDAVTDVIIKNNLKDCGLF

For orientation: EC50 means the midpoint of the concentration-response curve. A higher EC50 goes with a need for much substance. Consider `CCCCCCCCCCCCCN1CCC(C2CCNCC2)CC1`, for which the EC50 worked out at 27.1 µM in assay [1], 21.2 µM in assay [4] and 21.1 µM in assay [5]. Also, the Stimulation in assay [2] stood at 913%; in assay [3], 755%; in assay [6], 406%.
Take `CCCCCCCCCCCCCCCNC(=O)C1CCN(CCN)CC1`: the EC50 in assay [1] worked out at 16.9 µM; in assay [4], 19 µM; in assay [5], 18.4 µM. In addition, the Stimulation was 3350% in assay [2], 2630% in assay [3] and 2720% in assay [6].
Consider `CCCCCCCCCCCCCCCN1CCN(N)CC1`, for which the EC50 in assay [1] came to 3.7 µM; in assay [4] it was 6.5 µM; in assay [5], 6.5 µM. The Stimulation stood at 2870% in assay [2], 2330% in assay [3] and 2820% in assay [6].
For `CCCCCCCCCCCCCCCNC(=O)C1CCN(CCNC=O)CC1`, the EC50 in assay [1] came out at 5.5 µM; in assay [4], 9.3 µM; in assay [5] it was 8.6 µM. The Stimulation in assay [2] was 3600%; in assay [3], 3290%; in assay [6], 3240%.
For `CCCCCCCCCCCCCCCN1CCC(C2CCN(C)CC2)CC1`, the Stimulation in assay [2] came out at 93%; in assay [3], 97%; in assay [6] it was 80%.
On to `CCCCCCCCCCCCCCC(=O)NN1CCNCC1`, for which the EC50 in assay [1] came out at 23.4 µM; in assay [4] it was 24.9 µM; in assay [5], 38.5 µM. In addition, the values for the Stimulation in assay [2], in assay [3] and in assay [6] were 4640%, 2320% and 3690%, respectively.
Consider `CCCCCCCCCCCCCCCN1CCC(CCC2CCN(C)CC2)CC1`, for which the Stimulation was determined as 132% in assay [2], 86% in assay [3] and 102% in assay [6].
Regarding `CCCCCCCCCCCCNC(=O)C(N)CCCCN` (stereo not drawn), the figures for the EC50 in assay [1], in assay [4] and in assay [5] were 28.8 µM, 43.9 µM and 47.9 µM, respectively. Also, the Stimulation in assay [2] came out at 2510%; in assay [3] it was 900%; in assay [6], 1030%.
Take `CCCCCCCCCCCCCCC(=O)N1CCC(CCC2CCNCC2)CC1`: the half-maximal effective concentration (EC50) in assay [1] worked out at 6.1 µM; in assay [4], 6.3 µM; in assay [5], 6.6 µM. The Stimulation in assay [2] was determined as 724%; in assay [3] it was 845%; in assay [6], 1090%.
With `CCCCCCCCCCCCCCC(=O)N1CCC(N)CC1`, the EC50 in assay [1] came to 25.8 µM; in assay [4], 25.1 µM; in assay [5], 25.5 µM. Also, the Stimulation in assay [2] came to 1280%; in assay [3], 1050%; in assay [6], 1070%.
For `CCCCCCCCCCCCCCCN1CCC(C2CCNCC2)CC1`, the EC50 in assay [1] turned out to be 6.2 µM; in assay [4], 18.7 µM; in assay [5] it was 19.1 µM. Also, the values for the Stimulation in assay [2], in assay [3] and in assay [6] were 1810%, 1510% and 1640%, respectively.
Regarding `CCCCCCCCCCCCCCCN1CCC(NC2CCNCC2)CC1`, the EC50 turned out to be 13.5 µM in assay [1], 14.4 µM in assay [4] and 32.4 µM in assay [5]. Also, the Stimulation is 3040% in assay [2], 1540% in assay [3] and 2280% in assay [6].
`CCCCCCCCCCCCCNC1CCNCC1`: the EC50 amounted to 25.5 µM in assay [1], 18.8 µM in assay [4] and 36.4 µM in assay [5]. Also, the results for the Stimulation in assay [2], in assay [3] and in assay [6] were 2350%, 1480% and 2000%, respectively.
`CCCCCCCCCCCCCCC[N+]1(C)CCC(C2CCNCC2)CC1` (stereo not drawn): the EC50 was 10.1 µM in assay [1], 16 µM in assay [4] and 14.7 µM in assay [5]. Further, the Stimulation is 2090% in assay [2], 1580% in assay [3] and 1630% in assay [6].
As for `CCCCCCCCCCCCCCC(=O)N1CCC(C2CCN(C)CC2)CC1`, the EC50 in assay [1] was determined as 34.9 µM; in assay [4], 17.9 µM; in assay [5], 6 µM. The Stimulation is 531% in assay [2], 392% in assay [3] and 265% in assay [6].
Consider `CCCCCCCCCCCCC(=O)N1CCC(C2CCNCC2)CC1`, for which the concentration for a half-maximal effect (EC50) is 18.1 µM in assay [1], 12.1 µM in assay [4] and 17.6 µM in assay [5]. The Stimulation was determined as 1500% in assay [2], 950% in assay [3] and 1180% in assay [6].
`CCCCCCCCCCCCCCC(=O)NC1CCNCC1`: the EC50 came out at 22.7 µM in assay [1], 34.3 µM in assay [4] and 50.2 µM in assay [5]. The Stimulation was determined as 1370% in assay [2], 1270% in assay [3] and 1290% in assay [6].
With `CCCCCCCCCCCCCN1CCC(C2CCN(C)CC2)CC1`, the half-maximal effective concentration (EC50) in assay [1] amounted to 19.3 µM; in assay [4], 18.9 µM; in assay [5], 18.7 µM. The Stimulation in assay [2] worked out at 420%; in assay [3] it was 704%; in assay [6], 435%.
For the compound `CCCCCCCCCCCCCCC(=O)N1CCC(CCC2CCN(C)CC2)CC1`, the concentration giving a half-maximal response (EC50) in assay [1] came out at 12.5 µM; in assay [4], 6.1 µM; in assay [5] it was 20.1 µM. Also, the Stimulation in assay [2] came out at 742%; in assay [3], 577%; in assay [6], 815%.
Regarding `CCCCCCCCCCCCCCCCC(=O)N1CCC(C2CCN(C)CC2)CC1`, the figures for the EC50 in assay [1], in assay [4] and in assay [5] were 21.4 µM, 23.3 µM and 23 µM, respectively. Moreover, the figures for the Stimulation in assay [2], in assay [3] and in assay [6] were 472%, 232% and 181%, respectively.
As to `CCCCCCCCCCCCCCCCCN1CCC(C2CCN(C)CC2)CC1`, the Stimulation in assay [2] was 99%; in assay [3], 81%; in assay [6], 97%.
Turning to `CCCCCCCCCCCCCCCNC(=O)C1CCNCC1`, the EC50 in assay [1] is 8.2 µM; in assay [4], 5.9 µM; in assay [5], 6.4 µM. The Stimulation in assay [2] is 2270%; in assay [3], 973%; in assay [6] it was 986%.
Regarding `COc1ccccc1CN1CCC(C2CCNCC2)CC1`, the Stimulation in assay [2] stood at 129%; in assay [3], 60%; in assay [6], 391%. The compound also came in with an EC50 in assay [4] of 38.8 µM.
Regarding `CCCCCCCCCCCCCCC(=O)N1CCC(C2CCNCC2)CC1`, the EC50 in assay [1] stood at 5.6 µM; in assay [4], 9.3 µM; in assay [5], 8.6 µM. The Stimulation in assay [2] worked out at 2390%; in assay [3], 1540%; in assay [6], 1560%.
In the case of `CCCCCCCCCCCCC(=O)N1CCC(C2CCN(C)CC2)CC1`, the Stimulation in assay [2] was 126%; in assay [3] it was 84%; in assay [6], 75%.
On to `CCCCCCCCCCCCCCCCC(=O)N1CCC(C2CCNCC2)CC1`, for which the EC50 in assay [1] was 22.6 µM; in assay [4], 24.4 µM; in assay [5], 25.4 µM. For the same compound, the Stimulation in assay [2] turned out to be 920%; in assay [3] it was 612%; in assay [6] it was 424%.
For `CCCCCCCCCCCCCCCNCC1CCN(CCN)CC1`, the EC50 in assay [1] worked out at 24.3 µM; in assay [4] it was 23 µM; in assay [5], 17.8 µM. In addition, the Stimulation in assay [2] is 942%; in assay [3], 825%; in assay [6], 815%.
Turning to `CCCCCCCCCCCCCCCN1CCC(N)CC1`, the results for the EC50 in assay [1], in assay [4] and in assay [5] were 23 µM, 27.6 µM and 22.1 µM, respectively. Besides, the Stimulation in assay [2] came to 6890%; in assay [3], 3350%; in assay [6], 3780%.
In the case of `CCCCCCCCCCCCCCCNCC1CCNCC1`, the EC50 in assay [1] came to 12.4 µM; in assay [4] it was 11.4 µM; in assay [5] it was 10.6 µM. Moreover, the values for the Stimulation in assay [2], in assay [3] and in assay [6] were 4160%, 2460% and 1930%, respectively.
For the compound `CCCCCCCCCCCCCCC(=O)N1CCN(N)CC1`, the results for the EC50 in assay [1], in assay [4] and in assay [5] were 374 µM, 24.6 µM and 28.6 µM, respectively. The Stimulation came to 194% in assay [2], 173% in assay [3] and 211% in assay [6].
Regarding `CCCCCCCCCCCCCCCCCN1CCC(C2CCNCC2)CC1`, the results for the EC50 in assay [1], in assay [4] and in assay [5] were 13.4 µM, 41.5 µM and 35.7 µM, respectively. In addition, the Stimulation in assay [2] worked out at 3480%; in assay [3], 5690%; in assay [6] it was 5660%.
On to `CCCCCCCCCCCCCCCN1CCC(CCC2CCNCC2)CC1`, for which the figures for the EC50 in assay [1], in assay [4] and in assay [5] were 10.5 µM, 8050 µM and 451 µM, respectively. The Stimulation was 5010% in assay [2], 2460% in assay [3] and 2400% in assay [6].
